Experiments:
[1] = biological target: T1, Neuraminidase (Influenza A virus, UniProt B4URF0); assay: Inhibition of Influenza A virus (A/Aichi/169/2005(H1N1)) neuraminidase after 30 mins by fluorescence analysis
[2] = biological target: T1, Neuraminidase; assay: Inhibition of Influenza A virus (A/Singapore/1/1957(H2N2)) neuraminidase after 30 mins by fluorescence analysis
[3] = biological target: T1, Neuraminidase; assay: Inhibition of Influenza A virus (A/Kitakyushu/159/1993(H3N2)) neuraminidase after 30 mins by fluorescence analysis
[4] = biological target: T1, Neuraminidase; assay: Inhibition of Influenza A virus (A/California/07/2004(H3N2)) neuraminidase after 30 mins by fluorescence analysis
[5] = biological target: T1, Neuraminidase; assay: Inhibition of Influenza A virus (A/New York/55/2004(H3N2)) neuraminidase after 30 mins by fluorescence analysis
[6] = biological target: T1, Neuraminidase; assay: Inhibition of Influenza A virus (A/Yamagata/1/2002(H3N2)) neuraminidase after 30 mins by fluorescence analysis
[7] = biological target: T1, Neuraminidase; assay: Inhibition of Influenza A virus (A/Osaka/56/2004(H3N2)) neuraminidase after 30 mins by fluorescence analysis
[8] = biological target: T1, Neuraminidase; assay: Inhibition of Influenza A virus (A/Saitama/07/2006(H3N2)) neuraminidase after 30 mins by fluorescence analysis
[9] = Inhibition of Influenza B virus (B/Brisbane/32/2002(Victoria) neuraminidase after 30 mins by fluorescence analysis
Outline: (§1)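 Virus NA source was mixed with compound in 32.5 mM MES-NaOH pH 6.5 with 4 mM CaCl2 and preincubated 10 min at room temperature. Reaction ran 30 min at room temperature with 100 μM (final) 4-MU-NANA. Fluorescence was read at ex 360/em 460 nm, in triplicate. IC50 came from linear regression of residual activity against log concentration, using concentrations giving 10–90% residual activity.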

[10] = Inhibition of Influenza B virus (B/Yamagata/15/2002(Victoria)) neuraminidase after 30 mins by fluorescence analysis; outline: as §1
[11] = Inhibition of Influenza B virus (B/Tokushima/1/2003(Victoria)) neuraminidase after 30 mins by fluorescence analysis; outline: as §1
[12] = Inhibition of Influenza B virus (B/Aichi/3/2006(Victoria)) neuraminidase after 30 mins by fluorescence analysis; outline: as §1
[13] = Inhibition of Influenza B virus (B/Mie/1/1993(Yamagata)) neuraminidase after 30 mins by fluorescence analysis; outline: as §1
[14] = Inhibition of Influenza B virus (B/Aichi/186/2005(Yamagata)) neuraminidase after 30 mins by fluorescence analysis; outline: as §1
[15] = Inhibition of Influenza B virus (B/Saitama/01/2005(Yamagata)) neuraminidase after 30 mins by fluorescence analysis; outline: as §1
[16] = Inhibition of Influenza B virus (B/Yamagata/1/2005(Yamagata)) neuraminidase after 30 mins by fluorescence analysis; outline: as §1
[17] = biological target: T1, Neuraminidase; assay: Inhibition of Influenza A virus (A/seal/Massachusetts/1/1980(H7N7)) neuraminidase after 30 mins by fluorescence analysis
[18] = biological target: T1, Neuraminidase; assay: Inhibition of Influenza A virus (A/duck/Ukraine/1/1963(H3N8)) neuraminidase after 30 mins by fluorescence analysis

T1 sequence (B4URF0 whole entry): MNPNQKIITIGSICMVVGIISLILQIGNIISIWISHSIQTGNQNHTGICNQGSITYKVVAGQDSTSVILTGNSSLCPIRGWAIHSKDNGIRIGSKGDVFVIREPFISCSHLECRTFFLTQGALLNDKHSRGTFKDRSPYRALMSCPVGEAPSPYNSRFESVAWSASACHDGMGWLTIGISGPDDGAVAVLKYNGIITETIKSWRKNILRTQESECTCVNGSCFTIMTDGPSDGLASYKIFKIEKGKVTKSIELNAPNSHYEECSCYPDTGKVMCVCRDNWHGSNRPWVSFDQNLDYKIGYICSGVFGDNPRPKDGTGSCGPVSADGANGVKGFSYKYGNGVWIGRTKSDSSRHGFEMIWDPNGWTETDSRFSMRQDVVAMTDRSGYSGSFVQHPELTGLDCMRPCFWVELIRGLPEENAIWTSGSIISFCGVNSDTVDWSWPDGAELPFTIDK

Which IC50 [1] does the source give for `CCCCCCCC(=O)OC[C@@H](O)[C@@H](OC)[C@@H]1OC(C(=O)O)=C[C@H](NC(=N)N)[C@H]1NC(C)=O` [LANINAMIVIR OCTANOATE] here?
Its IC50 is 664 nM.

What about the IC50 [2] of the same compound?
Its IC50 is 128 nM.

What about the IC50 [3] of the same compound?
The IC50 was 221 nM.

What about the IC50 [4] of the same compound?
The IC50 was 135 nM.

And the IC50 [5]?
The IC50 was 136 nM.

And the IC50 [6]?
The IC50 was 56.6 nM.

And the IC50 [7]?
Its IC50 is 129 nM.

What about the IC50 [8] of the same compound?
The IC50 was 63.3 nM.

What about the IC50 [9] of the same compound?
Its IC50 is 9890 nM.

And the IC50 [10]?
Its IC50 is 6980 nM.

And the IC50 [11]?
The IC50 was 13800 nM.

What about the IC50 [12] of the same compound?
The IC50 was 13800 nM.

What about the IC50 [13] of the same compound?
Its IC50 is 6850 nM.

And the IC50 [14]?
Its IC50 is 3550 nM.

And the IC50 [15]?
Its IC50 is 3610 nM.

What about the IC50 [16] of the same compound?
The IC50 was 3630 nM.

And the IC50 [17]?
Its IC50 is 142 nM.

And the IC50 [18]?
Its IC50 is 1050 nM.

Reference: ChEMBL document CHEMBL1629572 (Antimicrob Agents Chemother, 2009)
